Assay results reported in ChEMBL document CHEMBL4219111, “Multifunctional 5,6-dimethoxybenzo[d]isothiazol-3(2H)-one-N-alkylbenzylamine derivatives with acetylcholinesterase, monoamine oxidases and β-amyloid aggregation inhibitory activities as potential agents against Alzheimer's disease” (Bioorg Med Chem, 2018).
Active and inactive are the calls of the source. The calls are words filed in the database; no cut-off is given here.

Columns and labels:
[1] = target: Acetylcholinesterase (Electrophorus electricus, UniProt O42275); assay: Inhibition of Electrophorus electricus AChE using acetylthiocholine iodide as substrate measured after 15 mins by Ellman's method
Chain of Acetylcholinesterase (O42275 whole entry): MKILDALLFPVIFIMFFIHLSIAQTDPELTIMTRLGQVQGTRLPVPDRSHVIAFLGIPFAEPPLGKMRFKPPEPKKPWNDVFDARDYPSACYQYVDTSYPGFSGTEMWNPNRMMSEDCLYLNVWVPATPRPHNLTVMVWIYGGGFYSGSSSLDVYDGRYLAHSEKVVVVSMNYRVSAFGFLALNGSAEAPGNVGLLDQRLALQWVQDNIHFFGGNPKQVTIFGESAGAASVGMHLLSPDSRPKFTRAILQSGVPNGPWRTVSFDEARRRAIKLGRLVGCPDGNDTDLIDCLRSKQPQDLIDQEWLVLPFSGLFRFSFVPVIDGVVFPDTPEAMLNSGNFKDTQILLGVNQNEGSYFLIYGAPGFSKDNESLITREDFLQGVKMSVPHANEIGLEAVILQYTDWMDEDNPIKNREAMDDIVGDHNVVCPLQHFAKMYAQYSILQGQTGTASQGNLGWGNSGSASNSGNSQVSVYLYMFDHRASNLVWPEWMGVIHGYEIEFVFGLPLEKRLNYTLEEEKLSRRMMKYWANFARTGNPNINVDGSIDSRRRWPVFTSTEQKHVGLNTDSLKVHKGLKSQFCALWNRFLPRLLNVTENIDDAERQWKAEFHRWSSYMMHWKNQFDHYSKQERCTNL

[2] = organism: Rattus norvegicus; assay: Inhibition of rat serum BuChE using butyrylthiocholine iodide as substrate measured at 50 uM after 15 mins by Ellman's method relative to control
How it was run: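 Rat serum (25%) as enzyme source; modified Ellman method in […] pH 7.4 with 1 mmol/L butyrylthiocholine iodide and 0.2% DTNB; 37 °C for 15 min, absorbance at 405 nm. Percent inhibition at 50 µM test compound, each concentration in triplicate.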

[3] = target: T1, Amine oxidase [flavin-containing] B (Homo sapiens, UniProt P27338); assay: Inhibition of recombinant human MAO-B using kynuramine as substrate after 30 mins by fluorescence assay
T1 sequence (P27338 whole entry): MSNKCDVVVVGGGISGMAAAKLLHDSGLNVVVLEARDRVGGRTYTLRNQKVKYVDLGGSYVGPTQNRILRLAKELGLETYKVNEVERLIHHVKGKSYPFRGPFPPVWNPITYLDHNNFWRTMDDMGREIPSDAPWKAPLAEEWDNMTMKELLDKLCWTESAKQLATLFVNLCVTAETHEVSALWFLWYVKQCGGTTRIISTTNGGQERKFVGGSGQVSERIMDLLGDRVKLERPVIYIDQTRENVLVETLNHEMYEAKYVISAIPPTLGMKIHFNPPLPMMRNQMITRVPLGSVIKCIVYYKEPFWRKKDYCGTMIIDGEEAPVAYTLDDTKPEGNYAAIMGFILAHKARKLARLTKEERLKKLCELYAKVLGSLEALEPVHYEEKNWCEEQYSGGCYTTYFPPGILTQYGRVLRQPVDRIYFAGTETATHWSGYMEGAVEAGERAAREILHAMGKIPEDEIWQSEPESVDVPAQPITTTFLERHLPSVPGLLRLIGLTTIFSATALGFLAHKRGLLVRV

[4] = Antioxidant activity assessed as trolox equivalents of AAPH radical scavenging activity at 5 uM preincubated for 15 mins followed by AAPH addition measured every min for 90 mins by ORAC-FL assay; format: functional
How it was run: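 ORAC-FL in 75 mM phosphate buffer pH 7.4, 200 µL final. Sample plus fluorescein (150 nM final) pre-incubated 15 min at 37 °C, then AAPH added (12 mM final). Fluorescence read every minute for 90 min, ex 485/em 535 nm, normalized to FL+AAPH blank. Trolox standard 1-8 µM final; values given as µM Trolox equivalent per µM compound. Duplicate wells, at least three independent assays.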

[5] = organism: Homo sapiens; assay: Selectivity index, ratio of IC50 for recombinant human MAO-A to IC50 for recombinant human MAO-B
How it was run: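 Ratio of IC50s, each from a sigmoidal curve of initial kynuramine oxidation rate versus log inhibitor concentration. Curves used six concentrations within 0-100 µM, spanning at least three orders of magnitude. IC50s determined in triplicate.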

[6] = target: T2, Amine oxidase [flavin-containing] A (Homo sapiens, UniProt P21397); assay: Inhibition of recombinant human MAO-A using kynuramine as substrate after 30 mins by fluorescence assay
T2 sequence (P21397 whole entry): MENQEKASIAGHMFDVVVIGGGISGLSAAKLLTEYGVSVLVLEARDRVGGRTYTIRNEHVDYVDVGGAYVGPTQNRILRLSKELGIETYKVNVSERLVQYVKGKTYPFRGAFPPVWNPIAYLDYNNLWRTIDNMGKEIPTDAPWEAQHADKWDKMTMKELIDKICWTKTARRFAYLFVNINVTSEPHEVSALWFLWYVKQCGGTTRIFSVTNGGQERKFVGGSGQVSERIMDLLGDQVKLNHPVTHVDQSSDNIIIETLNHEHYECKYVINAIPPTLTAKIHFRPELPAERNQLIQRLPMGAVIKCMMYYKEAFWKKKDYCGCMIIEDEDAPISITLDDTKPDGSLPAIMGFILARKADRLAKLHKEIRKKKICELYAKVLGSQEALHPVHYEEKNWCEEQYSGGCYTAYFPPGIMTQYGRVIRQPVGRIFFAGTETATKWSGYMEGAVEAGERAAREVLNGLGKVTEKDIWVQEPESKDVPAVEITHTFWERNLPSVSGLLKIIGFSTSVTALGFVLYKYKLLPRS

[7] = target: Amyloid-beta precursor protein (Homo sapiens) (UniProt P05067); assay: Inhibition of self-induced aggregation of amyloid beta (1 to 42) (unknown origin) at 25 uM after 24 hrs by thioflavin T fluorescence-based fluorometric method relative to control
Chain of Amyloid-beta precursor protein (Homo sapiens) (P05067 whole entry): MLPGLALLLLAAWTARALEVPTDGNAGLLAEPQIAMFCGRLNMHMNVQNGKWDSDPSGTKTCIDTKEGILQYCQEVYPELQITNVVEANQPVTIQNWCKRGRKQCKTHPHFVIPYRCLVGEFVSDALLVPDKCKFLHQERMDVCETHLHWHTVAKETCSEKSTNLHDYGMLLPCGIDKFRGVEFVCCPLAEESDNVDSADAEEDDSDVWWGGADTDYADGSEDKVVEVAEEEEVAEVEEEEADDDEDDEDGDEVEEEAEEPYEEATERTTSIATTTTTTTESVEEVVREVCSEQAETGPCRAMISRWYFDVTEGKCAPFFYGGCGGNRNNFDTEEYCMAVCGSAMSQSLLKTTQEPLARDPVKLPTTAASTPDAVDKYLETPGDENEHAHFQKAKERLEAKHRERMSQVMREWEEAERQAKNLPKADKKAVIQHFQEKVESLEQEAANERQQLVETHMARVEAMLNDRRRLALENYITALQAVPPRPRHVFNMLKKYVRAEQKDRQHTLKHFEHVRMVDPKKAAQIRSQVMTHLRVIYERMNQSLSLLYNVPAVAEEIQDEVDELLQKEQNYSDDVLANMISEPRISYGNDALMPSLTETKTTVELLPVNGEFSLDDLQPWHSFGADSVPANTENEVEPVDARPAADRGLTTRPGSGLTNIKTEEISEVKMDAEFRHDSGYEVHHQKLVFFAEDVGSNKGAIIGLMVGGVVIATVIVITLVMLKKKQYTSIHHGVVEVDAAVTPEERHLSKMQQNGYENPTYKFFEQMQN
How it was run: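 Aβ1-42 pretreated in HFIP 24 h at room temperature, dried, redissolved in DMSO. Peptide (25 µM final) incubated with compound (25 µM final) in 50 mM phosphate pH 7.4 for 24 h at 37 °C. ThT (5 µM) added in 50 mM glycine-NaOH pH 8.5; fluorescence read at ex 446/em 490 nm. Inhibition = (1 − IFi/IFc)×100 after background subtraction, triplicate.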

[8] = target: T1, Amine oxidase [flavin-containing] B; assay: Inhibition of recombinant human MAO-B at 10 uM using kynuramine as substrate after 30 mins by fluorescence assay relative to control; settings: 0.5 h
How it was run: (§1)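 Recombinant human MAO-A or MAO-B, kynuramine substrate (45 µM for MAO-A, 30 µM for MAO-B), in 100 mM potassium phosphate pH 7.40 with 20.2 mM KCl and under 4% DMSO. Enzyme (7.5 µg/mL) starts the reaction; 30 min at 37 °C. Stopped with NaOH plus water, centrifuged, supernatant fluorescence read at ex 310/em 400 nm. Percent inhibition at 10 µM.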

[9] = target: T2, Amine oxidase [flavin-containing] A; assay: Inhibition of recombinant human MAO-A at 10 uM using kynuramine as substrate after 30 mins by fluorescence assay relative to control; settings: 0.5 h; how it was run: as §1
[10] = target: Acetylcholinesterase (Electrophorus electricus) (UniProt O42275); assay: Mixed type inhibition of Electrophorus electricus AChE at 0.1 to 0.5 uM using varying levels of acetylthiocholine iodide as substrate incubated for 15 mins followed by substrate addition by Lineweaver-Burk plot analysis
Chain of Acetylcholinesterase (Electrophorus electricus) (O42275 24-633 limits assumed): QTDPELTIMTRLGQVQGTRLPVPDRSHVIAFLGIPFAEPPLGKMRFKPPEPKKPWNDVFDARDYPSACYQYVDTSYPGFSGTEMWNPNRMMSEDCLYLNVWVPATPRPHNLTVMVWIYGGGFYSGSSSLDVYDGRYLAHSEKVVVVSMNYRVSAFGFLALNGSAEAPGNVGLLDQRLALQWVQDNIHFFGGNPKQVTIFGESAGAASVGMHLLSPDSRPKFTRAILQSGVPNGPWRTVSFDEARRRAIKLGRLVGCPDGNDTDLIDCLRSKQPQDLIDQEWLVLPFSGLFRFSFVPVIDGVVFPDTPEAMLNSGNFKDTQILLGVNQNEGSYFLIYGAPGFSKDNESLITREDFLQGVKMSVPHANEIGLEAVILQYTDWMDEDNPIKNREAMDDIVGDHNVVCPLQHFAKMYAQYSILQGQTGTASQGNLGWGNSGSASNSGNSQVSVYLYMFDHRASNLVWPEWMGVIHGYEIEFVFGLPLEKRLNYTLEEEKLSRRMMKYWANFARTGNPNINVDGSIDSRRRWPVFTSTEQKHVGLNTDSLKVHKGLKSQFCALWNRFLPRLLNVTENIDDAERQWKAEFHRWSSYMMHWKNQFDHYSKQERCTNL

[11] = Effective permeability of the compound at 100 ug/ml after 18 hrs by PAMPA-BBB assay
[12] = Inhibition of rat serum BuChE using butyrylthiocholine iodide as substrate measured after 15 mins by Ellman's method

Structure (SMILES) | IC50 [1] | inhibition [2] | IC50 [3] | Activity [4] | Ratio IC50 [5] | IC50 [6] | inhibition [7] | inhibition at 10 µM [8] | inhibition at 10 µM [9] | inhibition [10] | Papp at 18 h, 100 ug/ml [11] | IC50 [12]
CCN(CCCCn1sc2cc(OC)c(OC)cc2c1=O)Cc1ccccc1OC | 4.99 µM | 36.4% | 19.4 µM | 0.3 equiv | 0.49 | 9.6 µM | 21.1% | – | – | – | – | –
CCN(CCCn1sc2cc(OC)c(OC)cc2c1=O)Cc1ccccc1N(C)C | 9.7 µM | 27.9% | – | 0.22 equiv | – | 16.6 µM | 19.8% | 45.4% | – | – | – | –
CCN(CCCCCCN1C(=O)c2cc(OC)c(OC)cc2S1(=O)=O)Cc1ccccc1 | 13.1 µM | 35.7% | – | 0.2 equiv | – | – | 6% | 38.9% | 30.2% | – | – | –
COc1cc2sn(CCCN(C)Cc3ccccc3)c(=O)c2cc1OC | 7.5 µM | 11.5% | – | 0.91 equiv | – | 6.9 µM | 7.6% | 44.4% | – | – | – | –
CCN(CCCn1sc2cc(OC)c(OC)cc2c1=O)Cc1ccc(N(C)C)cc1 | 12.9 µM | 9.6% | – | 0.58 equiv | – | 11.3 µM | 13.4% | 40.1% | – | – | – | –
COc1ccccc1CN(C)CCCCCCn1c(=O)c2cc(OC)c(OC)cc2[s+]1[O-] (configuration not stated) | 0.8 µM | 28.7% | – | 0.33 equiv | – | – | 38% | 12.2% | 23.8% | – | – | –
COc1cc2sn(CCCCN(C)Cc3ccccc3)c(=O)c2cc1OC | 1.2 µM | 14.7% | 19.7 µM | 0.21 equiv | 0.45 | 8.9 µM | 17.3% | – | – | – | – | –
COc1cc2s[nH]c(=O)c2cc1OC | 34.9 µM | 10.3% | – | 0.29 equiv | – | 21 µM | 12.2% | 14% | – | – | – | –
CCN(CCCCn1sc2cc(OC)c(OC)cc2c1=O)Cc1ccccc1 | 0.8 µM | 21.8% | 20.1 µM | 0.53 equiv | 0.99 | 19.9 µM | 9.4% | – | – | – | – | –
COc1cc2sn(CCCCCCN(C)Cc3ccccc3)c(=O)c2cc1OC | 0.35 µM | 23.1% | 13.2 µM | 0.29 equiv | 1.74 | 23 µM | 4.3% | – | – | – | – | –
CCN(CCCn1sc2cc(OC)c(OC)cc2c1=O)Cc1ccccc1OC | 8.3 µM | 18.9% | – | 0.82 equiv | – | 15.5 µM | 12.4% | 37% | – | – | – | –
CCN(CCCCCCn1c(=O)c2cc(OC)c(OC)cc2[s+]1[O-])Cc1ccccc1 (configuration not stated) | 0.38 µM | 8.1% | – | 0.23 equiv | – | – | 29.2% | 14.6% | 21.5% | – | – | –
CCN(CCCCCCn1sc2cc(OC)c(OC)cc2c1=O)Cc1ccccc1 | 0.29 µM | 48.2% | 20.1 µM | 0.27 equiv | 0.41 | 8.2 µM | 35.4% | – | – | Active | 15.6 ×10⁻⁶ cm/s | –
CCN(CCCCCCn1sc2cc(OC)c(OC)cc2c1=O)Cc1ccc(N(C)C)cc1 | 6.5 µM | 22.7% | 12.4 µM | 1.92 equiv | 0.57 | 7.1 µM | 33.4% | – | – | – | – | –
CCN(CCCCCCn1sc2cc(OC)c(OC)cc2c1=O)Cc1ccccc1N(C)C | 0.56 µM | 46.8% | 19.6 µM | 0.35 equiv | 0.17 | 3.4 µM | 31.2% | – | – | – | – | –
CCN(CCCCn1sc2cc(OC)c(OC)cc2c1=O)Cc1ccc(N(C)C)cc1 | 8.85 µM | 23.2% | 18.8 µM | 2.14 equiv | 0.85 | 15.9 µM | 32.5% | – | – | – | – | –
COc1ccccc1CN(C)CCCCCCn1sc2cc(OC)c(OC)cc2c1=O | 0.61 µM | 28.8% | 13.7 µM | 0.26 equiv | 1.45 | 19.9 µM | 20.2% | – | – | – | – | –
CCN(CCCn1sc2cc(OC)c(OC)cc2c1=O)Cc1ccccc1 | 6.65 µM | 12.3% | – | 0.84 equiv | – | 9.9 µM | 19.6% | 46.3% | – | – | – | –
COc1ccccc1CN(C)CCCn1sc2cc(OC)c(OC)cc2c1=O | 12 µM | 10.8% | – | 0.83 equiv | – | 9.4 µM | 21.8% | 48.6% | – | – | – | –
COc1ccccc1CN(C)CCCCCCN1C(=O)c2cc(OC)c(OC)cc2S1(=O)=O | 1.02 µM | < 5% | – | 0.16 equiv | – | – | 23.9% | 29.2% | 28.1% | – | – | –
COc1cc2c(cc1OC)C(=O)C(CC1CCN(Cc3ccccc3)CC1)C2 (configuration not stated) [DONEPEZIL] | – | – | – | – | – | – | – | – | – | – | – | 21.4 µM
CCN(CCCCn1sc2cc(OC)c(OC)cc2c1=O)Cc1ccccc1N(C)C | 7.1 µM | 32.6% | – | 0.34 equiv | – | 9.9 µM | 11.7% | 46.5% | – | – | – | –
CCN(CCCCCCn1sc2cc(OC)c(OC)cc2c1=O)Cc1ccccc1OC | 0.46 µM | 46.9% | – | 0.28 equiv | – | 7.9 µM | 48% | 43.8% | – | – | 4.32 ×10⁻⁶ cm/s | –
COc1ccccc1CN(C)CCCCn1sc2cc(OC)c(OC)cc2c1=O | 5.9 µM | 25.5% | 19.2 µM | 0.39 equiv | 0.37 | 7.1 µM | 11.7% | – | – | – | – | –
